Test results reported in ChEMBL document CHEMBL4400568, “The design of 1,4-naphthoquinone derivatives and mechanisms underlying apoptosis induction through ROS-dependent MAPK/Akt/STAT3 pathways in human lung cancer cells” (Bioorg Med Chem, 2019).
Activity calls are given as the source filed them. The rule behind the calls is not given here.

Experiments:
A549 [1] = assay: Induction of apoptosis in human A549 cells assessed as increase in cleaved PARP expression at 3 uM by Western blot analysis; format: functional, cell-based; details: TDE = time-dependent effect
In short: (§1)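 A549 cells exposed to 3 μM for 3, 6, 12 or 24 h; where NAC is used, 10 mM NAC is added 30 min before 24 h treatment. Lysate protein (30 μg) is run on 12% SDS-PAGE, blotted to nitrocellulose, blocked in 5% milk, primary antibody overnight at 4°C, then HRP anti-IgG. β-actin loading control; densitometry; three independent experiments, mean ± SD.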

A549 [2] = assay: Induction of ROS generation in human A549 cells assessed as intracellular ROS level at 3 uM after 3 hrs by DCFH-DA staining-based flow cytometric analysis (reference value: 51.8%); format: functional
In short: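 A549 cells loaded with DCFH-DA (10 μM per legend) for 30 min, then exposed to 3 μM at 37°C for 3, 6, 12 or 24 h. After two PBS washes, intracellular fluorescence is quantified by flow cytometry. Three independent experiments, mean ± SD.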

A549 [3] = assay: Induction of apoptosis in human A549 cells assessed as decrease in Bcl-2 expression at 3 uM after 24 hrs by Western blot analysis; format: functional, cell-based; in short: as §1
[4] = biological target: T1, MAP kinase p38 (Homo sapiens) (UniProt O15264+Q15759+Q16539+P53778); assay: Modulation of p38 MAPK in human A549 cells assessed as increase in cleaved caspase-3 level measured after 24 hrs in presence of p38 inhibitor SB203580 by Western blot analysis; format: cell-based
In short: (§2)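 A549 cells pre-incubated for 30 min with 12.1 μM kinase inhibitor: SB203580 (p38), SP600125 (JNK), FR180204 (ERK) or LY10249 (Akt). Compound treatment followed for 24 h. Lysates (30 μg protein) analysed by 12% SDS-PAGE and nitrocellulose immunoblot with HRP detection. Three independent experiments, mean ± SD.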

A549 [5] = assay: Induction of apoptosis in human A549 cells assessed as early apoptotic cells at 3 uM after 6 hrs by Annexin V-FITC/propidium iodide staining-based flow cytometric analysis (reference value: 2.73%); format: functional
A549 [6] = assay: Induction of apoptosis in human A549 cells assessed as increase in cleaved caspase-3 expression at 3 uM by Western blot analysis; format: functional, cell-based; details: TDE = time-dependent effect; in short: as §1
A549 [7] = assay: Cell cycle arrest in human A549 cells assessed as accumulation of cells at G1 phase at 3 uM after 24 hrs by propidium iodide staining-based flow cytometric analysis (reference value: 57.65%); format: functional
A549 [8] = assay: Induction of apoptosis in human A549 cells assessed as nuclear condensation at 3 uM by Annexin V-FITC/propidium iodide staining-based flow cytometric analysis; format: functional, cell-based; details: TDE = time-dependent effect
In short: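 A549 cells seeded at 1 × 10⁵ cells/well, exposed to 3 μM for 3, 6, 12 and 24 h. Then incubated in binding buffer and stained with Annexin V-FITC and PI for 20 min in the dark. Apoptotic cells were scored by fluorescence microscopy and flow cytometry. Three independent experiments, mean ± SD.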

A549 [9] = assay: Induction of apoptosis in human A549 cells assessed as early apoptotic cells at 3 uM after 3 hrs by Annexin V-FITC/propidium iodide staining-based flow cytometric analysis (reference value: 2.73%); format: functional
A549 [10] = assay: Inhibition of ERK in human A549 cells assessed as decrease in STAT3 phosphorylation at 3 uM after 24 hrs in presence of NAC by Western blot analysis; format: cell-based
In short: (§3)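 A549 cells pretreated with 10 mM NAC for 30 min, then exposed to compound for 24 h. Lysate protein (30 μg) resolved on 12% SDS-PAGE and transferred to nitrocellulose. Probed with primary antibodies overnight at 4°C, then HRP secondary. Band densities from three independent experiments, mean ± SD.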

A549 [11] = assay: Inhibition of ERK in human A549 cells assessed as decrease in STAT3 phosphorylation at 3 uM after 3 to 24 hrs by Western blot analysis; format: cell-based
In short: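 A549 cells exposed to 3 μM for 3, 6, 12 or 24 h. Lysate protein (30 μg) run on 12% SDS-PAGE and blotted to nitrocellulose. Membranes blocked in 5% skim milk, primary antibodies at 4°C overnight, then HRP anti-IgG secondary for 1 h at room temperature. β-actin was the internal control. Bands quantified by densitometry; three independent experiments, mean ± SD.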

A549 [12] = assay: Induction of apoptosis in human A549 cells assessed as early apoptotic cells at 3 uM after 24 hrs by Annexin V-FITC/propidium iodide staining-based flow cytometric analysis (reference value: 2.73%); format: functional
A549 [13] = assay: Modulation of ERK in human A549 cells assessed as decrease in STAT3 phosphorylation measured after 24 hrs in presence of ERK inhibitor FR180204 by Western blot analysis; format: cell-based
[14] = biological target: RAC-alpha serine/threonine-protein kinase (Homo sapiens) (UniProt P31749); assay: Modulation of AKT in human A549 cells assessed as decrease in CDK6 levels measured after 24 hrs in presence of Akt inhibitor-LY10249 by Western blot analysis; format: cell-based; in short: as §2
Chain of RAC-alpha serine/threonine-protein kinase (Homo sapiens) (P31749 whole entry): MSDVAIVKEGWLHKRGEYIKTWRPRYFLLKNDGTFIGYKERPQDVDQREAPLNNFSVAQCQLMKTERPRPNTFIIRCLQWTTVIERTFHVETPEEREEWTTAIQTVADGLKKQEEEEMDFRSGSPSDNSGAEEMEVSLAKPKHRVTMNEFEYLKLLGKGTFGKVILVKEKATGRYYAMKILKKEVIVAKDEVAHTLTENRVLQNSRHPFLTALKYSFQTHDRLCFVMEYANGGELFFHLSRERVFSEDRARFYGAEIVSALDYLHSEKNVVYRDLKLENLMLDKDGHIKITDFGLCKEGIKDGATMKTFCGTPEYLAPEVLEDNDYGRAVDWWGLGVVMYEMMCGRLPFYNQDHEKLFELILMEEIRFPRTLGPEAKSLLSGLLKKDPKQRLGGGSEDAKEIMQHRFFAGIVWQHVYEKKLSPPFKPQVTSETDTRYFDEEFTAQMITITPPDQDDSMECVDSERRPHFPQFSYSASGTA

[15] = biological target: T1, MAP kinase p38 (Homo sapiens); assay: Activation of p38 phosphorylation in human A549 cells at 3 uM after 24 hrs in presence of NAC by Western blot analysis; format: cell-based; in short: as §1
[16] = biological target: RAC-alpha serine/threonine-protein kinase (Homo sapiens) (UniProt P31749); assay: Inhibition of AKT phosphorylation in human A549 cells at 3 uM measured after 24 hrs in presence of NAC by Western blot analysis; format: cell-based; in short: as §3
A549 [17] = assay: Cell cycle arrest in human A549 cells assessed as increase in p21 levels at 3 uM by Western blot analysis; format: functional, cell-based; details: TDE = time-dependent effect; in short: as §1

Row | SMILES | Activity (A549 [1]) | Activity (A549 [2]) [%] | Activity (A549 [3]) | Activity [4] | Activity (A549 [5]) [%] | Activity (A549 [6]) | Activity (A549 [7]) [%] | Activity (A549 [8]) | Activity (A549 [9]) [%] | inhibition (A549 [10]) | inhibition (A549 [11]) | Activity (A549 [12]) | Activity (A549 [13]) | Activity [14] | Activity [15] | inhibition [16] | Activity (A549 [17])
1 | CCCS(=O)(=O)C12OC1C(=O)c1c(OC)ccc(OC)c1C2=O (centres undefined) | Tde | 57.9 | Active | inactive | 16.31 | Tde | 72.02 | Tde | 13.29 | inactive | Active | 48.76% | Active | Active | inactive | inactive | Tde
2 | CCCCCCCCCS(=O)(=O)C12OC1C(=O)c1c(OC)ccc(OC)c1C2=O (centres undefined) | Tde | 52.52 | Active | inactive | 14.47 | Tde | 71.38 | Tde | 8.15 | inactive | Active | 24.66 - 30.02% | Active | Active | inactive | inactive | Tde
